From ChEMBL document CHEMBL1159121, “Synthesis, in vitro structure-activity relationship, and in vivo studies of 2-arylthiazolidine-4-carboxylic acid amides as anticancer agents” (Bioorg Med Chem, 2010)

Columns and labels:
OVCAR-5 = test: Growth inhibition of human OVCAR5 cells; format: functional
[1] = Growth inhibition of human […] cells; format: functional
HL-60(TB) = test: Growth inhibition of human HL-60(TB) cells; format: functional
MDA-MB-231 = test: Growth inhibition of human MDA-MB-231 cells; format: functional
MDA-MB-435 = test: Growth inhibition of human MDA-MB-435 cells; format: functional
HT-29 = test: Growth inhibition of human HT-29 cells; format: functional
SK-OV-3 = test: Growth inhibition of human SKOV3 cells; format: functional
COLO 205 = test: Growth inhibition of human COLO205 cells; format: functional
SN12C = test: Growth inhibition of human SN12C cells; format: functional
U-251 = test: Growth inhibition of human U251 cells; format: functional
OVCAR-3 = test: Growth inhibition of human OVCAR-3 cells; format: functional
SW-620 = test: Growth inhibition of human SW620 cells; format: functional
HCC 2998 = test: Growth inhibition of human HCC2998 cells; format: functional
UACC-257 = test: Growth inhibition of human UACC257 cells; format: functional
HCT-15 = test: Growth inhibition of human HCT15 cells; format: functional
HCT-116 = test: Growth inhibition of human HCT116 cells; format: functional
A498 = test: Growth inhibition of human A498 cells; format: functional
BT-549 = test: Growth inhibition of human BT549 cells; format: functional
ACHN = test: Growth inhibition of human ACHN cells; format: functional
CCRF-CEM = test: Growth inhibition of human CCRF-CEM cells; format: functional
LOX IMVI = test: Growth inhibition of human LOXIMVI cells; format: functional
M14 = test: Growth inhibition of human M14 cells; format: functional
SNB-75 = test: Growth inhibition of human SNB75 cells; format: functional
[2] = Antiproliferative activity against human WM164 cells after 48 hrs by SRB assay; format: functional, cell-based; conditions: WM164, 48 h
Summary of the method: (§1)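 Melanoma lines and control fibroblasts grown at 37 °C, 5% CO2, then exposed to a wide concentration range for 48 h in round-bottom 96-well plates. Fixed with 10% TCA, stained with SRB, protein read at 560 nm. IC50 (50% growth inhibition versus untreated) obtained by nonlinear regression.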

SF-295 = test: Growth inhibition of human SF295 cells; format: functional
HOP-62 = test: Growth inhibition of human HOP62 cells; format: functional
UACC-62 = test: Growth inhibition of human UACC62 cells; format: functional
SK-MEL-5 = test: Growth inhibition of human SK-MEL-5 cells; format: functional
SR = test: Growth inhibition of human SR cells; format: functional
EKVX = test: Growth inhibition of human EKVX cells; format: functional
SF-268 = test: Growth inhibition of human SF268 cells; format: functional
OVCAR-4 = test: Growth inhibition of human OVCAR4 cells; format: functional
[3] = Cytotoxicity against human fibroblasts after 48 hrs by SRB assay; format: cell-based; conditions: Fibroblast; summary of the method: as §1
PC-3 = test: Growth inhibition of human PC3 cells; format: functional
[4] = Growth inhibition of human Hs 578T cells; format: functional
NCI-H460 = test: Growth inhibition of human NCI-H460 cells; format: functional
NCI/ADR-RES = test: Growth inhibition of human NCI/ADR-RES cells; format: functional
NCI-H23 = test: Growth inhibition of human NCI-H23 cells; format: functional
SNB-19 = test: Growth inhibition of human SNB19 cells; format: functional
RH7777 = test: Cytotoxicity against rat RH7777 cells after 96 hrs by SRB assay; format: cell-based; conditions: RH7777, 96 h
Summary of the method: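 Prostate lines in RPMI1640/10% FBS; RH7777 in DMEM/10% FBS. Cells TCA-fixed, stained with 0.4% SRB, absorbance read at 540 nm. IC50 from nonlinear regression of % survival against concentration.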

MOLT-4 = test: Growth inhibition of human MOLT4 cells; format: functional
[5] = Antiproliferative activity against mouse B16-F1 cells after 48 hrs by SRB assay; format: functional, cell-based; conditions: B16-F1, 48 h; summary of the method: as §1
[6] = read-out: LC50 (the source's name)

CCCCCCCCCCCCCCCCCCNC(=O)[C@@H]1CSC(c2ccccc2)N1 (mixture of isomers)
GI50 (OVCAR-5): 1.91 µM | TGI (OVCAR-5): 3.32 µM | CC50 (OVCAR-5; [6]): 5.76 µM | GI50 [1]: 2.12 µM | TGI [1]: 4.63 µM | CC50 [1, 6]: 11.7 µM | GI50 (HL-60(TB)): 2.03 µM | TGI (HL-60(TB)): 3.8 µM | CC50 (HL-60(TB); [6]): 7.11 µM | GI50 (MDA-MB-231): 1.61 µM | TGI (MDA-MB-231): 3.12 µM | CC50 (MDA-MB-231; [6]): 6.05 µM | GI50 (MDA-MB-435): 2.01 µM | TGI (MDA-MB-435): 4.12 µM | CC50 (MDA-MB-435; [6]): 8.45 µM | GI50 (HT-29): 1.75 µM | TGI (HT-29): 3.41 µM | CC50 (HT-29; [6]): 6.67 µM | GI50 (SK-OV-3): 2.9 µM | TGI (SK-OV-3): 5.65 µM | CC50 (SK-OV-3; [6]): 18.6 µM | GI50 (COLO 205): 2.32 µM | TGI (COLO 205): 4.98 µM | CC50 (COLO 205; [6]): 12.7 µM | GI50 (SN12C): 1.94 µM | TGI (SN12C): 3.35 µM | CC50 (SN12C; [6]): 5.79 µM | GI50 (U-251): 1.8 µM | TGI (U-251): 3.19 µM | CC50 (U-251; [6]): 5.65 µM | GI50 (OVCAR-3): 4.27 µM | TGI (OVCAR-3): 16.2 µM | CC50 (OVCAR-3; [6]): 80.2 µM | GI50 (SW-620): 1.18 µM | TGI (SW-620): 2.4 µM | CC50 (SW-620; [6]): 4.9 µM | GI50 (HCC 2998): 0.54 µM | TGI (HCC 2998): 1.8 µM | CC50 (HCC 2998; [6]): 4.24 µM | GI50 (UACC-257): 2.13 µM | TGI (UACC-257): 4.23 µM | CC50 (UACC-257; [6]): 8.4 µM | GI50 (HCT-15): 10.9 µM | TGI (HCT-15): 22.7 µM | CC50 (HCT-15; [6]): 47.7 µM | GI50 (HCT-116): 1.31 µM | TGI (HCT-116): 2.58 µM | CC50 (HCT-116; [6]): 5.08 µM | GI50 (A498): 2.73 µM | TGI (A498): 5.3 µM | CC50 (A498; [6]): 11.5 µM | GI50 (BT-549): 0.84 µM | TGI (BT-549): 2.06 µM | CC50 (BT-549; [6]): 4.54 µM | GI50 (ACHN): 2.12 µM | TGI (ACHN): 4.9 µM | CC50 (ACHN; [6]): 13.5 µM | GI50 (CCRF-CEM): 0.56 µM | TGI (CCRF-CEM): 2.1 µM | CC50 (CCRF-CEM; [6]): 6.5 µM | GI50 (LOX IMVI): 1.23 µM | TGI (LOX IMVI): 2.59 µM | CC50 (LOX IMVI; [6]): 5.48 µM | GI50 (M14): 1.44 µM | TGI (M14): 2.75 µM | CC50 (M14; [6]): 5.24 µM | GI50 (SNB-75): 2.64 µM | TGI (SNB-75): 4.15 µM | CC50 (SNB-75; [6]): 6.54 µM | IC50 [2]: 4.4 µM | GI50 (SF-295): 4.37 µM | TGI (SF-295): 15.9 µM | CC50 (SF-295; [6]): 74.7 µM | GI50 (HOP-62): 1.77 µM | TGI (HOP-62): 3.15 µM | CC50 (HOP-62; [6]): 5.61 µM | GI50 (UACC-62): 2.14 µM | TGI (UACC-62): 3.78 µM | CC50 (UACC-62; [6]): 6.68 µM | GI50 (SK-MEL-5): 1.92 µM | TGI (SK-MEL-5): 3.63 µM | CC50 (SK-MEL-5; [6]): 6.87 µM | GI50 (SR): 0.49 µM | TGI (SR): 1.79 µM | CC50 (SR; [6]): 6.79 µM | GI50 (EKVX): 2.12 µM | TGI (EKVX): 4.72 µM | CC50 (EKVX; [6]): 12.3 µM | GI50 (SF-268): 1.2 µM | TGI (SF-268): 2.57 µM | CC50 (SF-268; [6]): 5.53 µM | GI50 (OVCAR-4): 2.61 µM | TGI (OVCAR-4): 5.41 µM | CC50 (OVCAR-4; [6]): 17.5 µM | IC50 [3]: 29.8 µM | GI50 (PC-3): 2.97 µM | TGI (PC-3): 10.7 µM | CC50 (PC-3; [6]): 32.8 µM | GI50 [4]: 1.82 µM | TGI [4]: 4.08 µM | CC50 [4, 6]: 9.14 µM | GI50 (NCI-H460): 1.41 µM | TGI (NCI-H460): 2.98 µM | CC50 (NCI-H460; [6]): 6.31 µM | GI50 (NCI/ADR-RES): 2.02 µM | TGI (NCI/ADR-RES): 3.85 µM | CC50 (NCI/ADR-RES; [6]): 7.37 µM | GI50 (NCI-H23): 1.84 µM | TGI (NCI-H23): 3.36 µM | CC50 (NCI-H23; [6]): 6.17 µM | GI50 (SNB-19): 2.03 µM | TGI (SNB-19): 3.66 µM | CC50 (SNB-19; [6]): 6.6 µM | IC50 (RH7777): > 20 µM | GI50 (MOLT-4): 0.86 µM | TGI (MOLT-4): 2.43 µM | CC50 (MOLT-4; [6]): 6.51 µM | IC50 [5]: 15.5 µM
